Measured values reported in ChEMBL document CHEMBL1122854, “Novel bis[1,6-dihydro-6,6-dimethyl-1,3,5-triazine-2,4-diamines] as antitrypanosomal agents” (1985).

Columns and labels:
Assay type in all cases: functional
[1] = test system: Trypanosoma brucei rhodesiense; assay: Antitrypanosomal activity against Trypanosoma rhodesiense infections in mice, 6.6 mg/kg administered subcutaneously; conditions: route subcutaneous
Procedure, shortened: (§1)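 Six-week-old IUR/HA Swiss mice (30-32 g), 5 per dose, infected ip with 0.5 mL of a 1:50 000 dilution of heparinized heart blood from donor mice infected 3 days before (Wellcome CT strain). Single sc dose in peanut oil about 2 h post-inoculation. Deaths before day 4 counted toxic. ΔMST versus untreated controls; survivors at 30 days counted cured.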

[2] = test system: Trypanosoma brucei rhodesiense; assay: Antitrypanosomal activity against Trypanosoma rhodesiense infections in mice, 3.3 mg/kg administered subcutaneously; conditions: route subcutaneous; procedure, shortened: as §1
[3] = test system: Mus musculus; assay: Antitrypanosomal activity was evaluated against Trypanosoma rhodesiense infections in mice, at dose 6.6 mg/kg, administered subcutaneously; conditions: route subcutaneous
Procedure, shortened: (§2)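 IUR/HA Swiss mice (six weeks old, 30-32 g) infected i.p. with Wellcome CT strain T. rhodesiense. A single subcutaneous dose in peanut oil was given about 2 h after inoculation, with five mice per dose level. Positive control was stilbamidine or 2-hydroxystilbamidine isethionate at 40 mg/kg. Deaths before day 4 were scored toxic, and 30-day survivors cured.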

[4] = test system: Mus musculus; assay: Antitrypanosomal activity was evaluated against Trypanosoma rhodesiense infections in mice, at dose 26 mg/kg, administered subcutaneously; Cures; conditions: route subcutaneous; procedure, shortened: as §2
[5] = test system: Mus musculus; assay: Antitrypanosomal activity was evaluated against Trypanosoma rhodesiense infections in mice, at dose 13 mg/kg, administered subcutaneously; Cures; conditions: route subcutaneous; procedure, shortened: as §2
[6] = test system: Trypanosoma brucei rhodesiense; assay: (§3) Antitrypanosomal activity was evaluated against Trypanosoma rhodesiense infections in mice, at dose 106 mg/kg, administered subcutaneously; conditions: route subcutaneous; procedure, shortened: as §2
[7] = test system: Trypanosoma brucei rhodesiense; assay: Anti-trypanosomal activity against Trypanosoma rhodesiense infections in mice, 26 mg/kg administered subcutaneously; conditions: route subcutaneous; procedure, shortened: as §1
[8] = test system: Trypanosoma brucei rhodesiense; assay: Antitrypanosomal activity was evaluated against Trypanosoma rhodesiense infections in mice, at dose 1.6 mg/kg, administered subcutaneously; conditions: route subcutaneous; procedure, shortened: as §1
[9] = test system: Trypanosoma brucei rhodesiense; assay: Antitrypanosomal activity against Trypanosoma rhodesiense infections in mice, 424 mg/kg administered subcutaneously; conditions: route subcutaneous; procedure, shortened: as §2
[10] = test system: Trypanosoma brucei rhodesiense; assay: (§4) Antitrypanosomal activity was evaluated against Trypanosoma rhodesiense infections in mice, at dose 53 mg/kg, administered subcutaneously; conditions: route subcutaneous; procedure, shortened: as §1
[11] = test system: Mus musculus; assay: Antitrypanosomal activity was evaluated against Trypanosoma rhodesiense infections in mice, at dose 53 mg/kg, administered subcutaneously; Cures; conditions: route subcutaneous; procedure, shortened: as §2
[12] = test system: Mus musculus; assay: as §4; conditions: route subcutaneous; procedure, shortened: as §2
[13] = test system: Mus musculus; assay: Antitrypanosomal activity was evaluated against Trypanosoma rhodesiense infections in mice, at dose 6.6 mg/kg, administered subcutaneously;Cures; conditions: route subcutaneous; procedure, shortened: as §2
[14] = test system: Mus musculus; assay: as §3; conditions: route subcutaneous; procedure, shortened: as §2
[15] = test system: Mus musculus; assay: Antitrypanosomal activity was evaluated against Trypanosoma rhodesiense infections in mice, at dose 13 mg/kg, administered subcutaneously;Cures; conditions: route subcutaneous; procedure, shortened: as §2
[16] = test system: Mus musculus; assay: Antitrypanosomal activity was evaluated against Trypanosoma rhodesiense infections in mice, at dose 424 mg/kg, administered subcutaneously;Toxic; conditions: route subcutaneous; procedure, shortened: as §2
[17] = test system: Mus musculus; assay: Antitrypanosomal activity was evaluated against Trypanosoma rhodesiense infections in mice, at dose 424 mg/kg, administered subcutaneously;Cures; conditions: route subcutaneous; procedure, shortened: as §2
[18] = test system: Mus musculus; assay: (§5) Antitrypanosomal activity was evaluated against Trypanosoma rhodesiense infections in mice, at dose 26 mg/kg, administered subcutaneously;Cures; conditions: route subcutaneous; procedure, shortened: as §2
[19] = test system: Trypanosoma brucei rhodesiense; assay: (§6) Antitrypanosomal activity was evaluated against Trypanosoma rhodesiense infections in mice, at dose 212 mg/kg, administered subcutaneously; conditions: route subcutaneous; procedure, shortened: as §1
[20] = test system: Mus musculus; assay: Antitrypanosomal activity was evaluated against Trypanosoma rhodesiense infections in mice, at dose 106 mg/kg, administered subcutaneously; Cures; conditions: route subcutaneous; procedure, shortened: as §2
[21] = test system: Mus musculus; assay: Antitrypanosomal activity was evaluated against Trypanosoma rhodesiense infections in mice, at dose 212 mg/kg, administered subcutaneously;Cures; conditions: route subcutaneous; procedure, shortened: as §2
[22] = test system: Trypanosoma brucei rhodesiense; assay: Antitrypanosomal activity was evaluated against Trypanosoma rhodesiense infections in mice, at dose 106 mg/kg, administered subcutaneously;Toxic; conditions: route subcutaneous; procedure, shortened: as §2
[23] = test system: Mus musculus; assay: Antitrypanosomal activity was evaluated against Trypanosoma rhodesiense infections in mice, at dose 53 mg/kg, administered subcutaneously;Toxic; conditions: route subcutaneous; procedure, shortened: as §2
[24] = test system: Mus musculus; assay: Antitrypanosomal activity was evaluated against Trypanosoma rhodesiense infections in mice, at dose 3.3 mg/kg, administered subcutaneously;Cures; conditions: route subcutaneous; procedure, shortened: as §2
[25] = test system: Mus musculus; assay: as §5; conditions: route subcutaneous; procedure, shortened: as §1; remark: listed apart in the source
[26] = test system: Mus musculus; assay: Antitrypanosomal activity was evaluated against Trypanosoma rhodesiense infections in mice, at dose 1.6mg/kg, administered subcutaneously;Cures; procedure, shortened: as §2
[27] = test system: Mus musculus; assay: Antitrypanosomal activity was evaluated against Trypanosoma rhodesiense infections in mice, at dose 106 mg/kg, administered subcutaneously;Cures; conditions: route subcutaneous; procedure, shortened: as §2
[28] = test system: Mus musculus; assay: Antitrypanosomal activity was evaluated against Trypanosoma rhodesiense infections in mice, at dose 53 mg/kg, administered subcutaneously;Cures; conditions: route subcutaneous; procedure, shortened: as §2
[29] = test system: Trypanosoma brucei rhodesiense; assay: Antitrypanosomal activity against Trypanosoma rhodesiense infections in mice, 106 mg/kg administered subcutaneously; conditions: route subcutaneous; procedure, shortened: as §1
[30] = test system: Mus musculus; assay: Antitrypanosomal activity was evaluated against Trypanosoma rhodesiense infections in mice, at dose 212 mg/kg, administered subcutaneously;Toxic; conditions: route subcutaneous; procedure, shortened: as §2
[31] = test system: Trypanosoma brucei rhodesiense; assay: (§7) Antitrypanosomal activity was evaluated against Trypanosoma rhodesiense infections in mice, at dose 26 mg/kg, administered subcutaneously; conditions: route subcutaneous; procedure, shortened: as §2
[32] = test system: Mus musculus; assay: Antitrypanosomal activity was evaluated against Trypanosoma rhodesiense infections in mice, at dose 13 mg/kg, administered subcutaneously; conditions: route subcutaneous; procedure, shortened: as §2
[33] = test system: Mus musculus; assay: Antitrypanosomal activity was evaluated against Trypanosoma rhodesiense infections in mice, at dose 3.3 mg/kg, administered subcutaneously;Toxic; conditions: route subcutaneous; procedure, shortened: as §2
[34] = test system: Mus musculus; assay: as §7; conditions: route subcutaneous; procedure, shortened: as §2
[35] = test system: Mus musculus; assay: Antitrypanosomal activity was evaluated against Trypanosoma rhodesiense infections in mice, at dose 26 mg/kg, administered subcutaneously;Toxic; conditions: route subcutaneous; procedure, shortened: as §2
[36] = test system: Mus musculus; assay: Antitrypanosomal activity was evaluated against Trypanosoma rhodesiense infections in mice, at dose 1.6 mg/kg, administered subcutaneously; Cures; conditions: route subcutaneous; procedure, shortened: as §2
[37] = test system: Mus musculus; assay: Antitrypanosomal activity was evaluated against Trypanosoma rhodesiense infections in mice, at dose 3.3 mg/kg, administered subcutaneously; Cures; conditions: route subcutaneous; procedure, shortened: as §2
[38] = test system: Mus musculus; assay: as §6; conditions: route subcutaneous; procedure, shortened: as §2
[39] = test system: Mus musculus; assay: Antitrypanosomal activity was evaluated against Trypanosoma rhodesiense infections in mice, at dose 6.6 mg/kg administered subcutaneously; Cures; conditions: route subcutaneous; procedure, shortened: as §2

CC1(C)N=C(N)N=C(N)N1c1ccc(OCOc2ccc(N3C(N)=NC(N)=NC3(C)C)cc2)cc1.Cl.Cl
Delta MST [1]: 2.3 days | Delta MST [2]: 1.2 days | Cures [3]: 1 | Cures [4]: 3 | Cures [5]: 3 | Toxic [6]: 5 | Delta MST [7]: 1.8 days | Delta MST [8]: 1 days | Toxic [9]: 5 | Delta MST [10]: 9 days | Cures [11]: 1 | Toxic [12]: 2

CC1(C)N=C(N)N=C(N)N1c1ccc(Oc2ccc(N3C(N)=NC(N)=NC3(C)C)cc2)cc1.Cl.Cl
Cures [13]: 1 | Delta MST [1]: 5.3 days | Delta MST [2]: 4.2 days | Toxic [14]: 5 | Delta MST [7]: 5 days | Toxic [9]: 5 | Cures [15]: 2

Cl.Cl.NC1=NC(c2ccccc2)N(c2ccc(CCc3ccc(N4C(N)=NC(N)=NC4c4ccccc4)cc3)cc2)C(N)=N1 (centres undefined)
Delta MST [1]: 0 days | Toxic [16]: 2 | Delta MST [2]: 0.4 days | Cures [17]: 3 | Delta MST [7]: 4.1 days | Cures [18]: 1 | Delta MST [19]: 2.2 days | Cures [20]: 5 | Cures [11]: 5 | Cures [21]: 4

CC1(C)N=C(N)N=C(N)N1c1ccc2c(c1)Cc1cc(N3C(N)=NC(N)=NC3(C)C)ccc1-2.Cl.Cl
Cures [13]: 2 | Toxic [22]: 3 | Toxic [23]: 1 | Cures [24]: 1 | Delta MST [1]: 4.3 days | Delta MST [2]: 4 days | Delta MST [25]: 3 days | Delta MST [7]: 4.5 days | Delta MST [8]: 3 days | Toxic [9]: 5 | Delta MST [19]: 26 days | Cures [26]: 1 | Cures [27]: 1 | Cures [28]: 4 | Delta MST [29]: 2 days | Toxic [30]: 4 | Cures [15]: 3

CC1(C)N=C(N)N=C(N)N1c1ccc(OCCCOc2ccc(N3C(N)=NC(N)=NC3(C)C)cc2)cc1.Cl.Cl
Toxic [31]: 5 | Delta MST [2]: 0 days | Toxic [3]: 5 | Toxic [6]: 5 | Delta MST [8]: 0 days | Toxic [9]: 5 | Toxic [32]: 5 | Toxic [33]: 1

Cc1ccc(N2C(N)=NC(N)=NC2(C)C)cc1N1C(N)=NC(N)=NC1(C)C.Cl.Cl
Toxic [34]: 2 | Delta MST [1]: 0 days | Delta MST [2]: 0.2 days | Toxic [6]: 5 | Delta MST [7]: -0.1 days | Delta MST [8]: 0.2 days | Toxic [9]: 5

Cc1cc(N2C(N)=NC(N)=NC2(C)C)ccc1CCc1ccc(N2C(N)=NC(N)=NC2(C)C)cc1C.Cl.Cl
Delta MST [1]: 1 days | Delta MST [2]: 0.4 days | Toxic [6]: 5 | Delta MST [7]: 1.4 days | Toxic [35]: 3 | Delta MST [8]: 0.8 days | Toxic [9]: 5

CC1(C)N=C(N)N=C(N)N1c1ccc(-c2ccc(N3C(N)=NC(N)=NC3(C)C)cc2)cc1.Cl.Cl
Cures [36]: 1 | Toxic [31]: 5 | Delta MST [1]: 7.8 days | Cures [37]: 1 | Delta MST [2]: 9.2 days | Toxic [6]: 5 | Delta MST [8]: 3.7 days | Toxic [38]: 5 | Cures [39]: 4 | Toxic [32]: 5 | Toxic [12]: 5
